In brackets after ≈: the same amount, converted by molar mass. Values belong to the molecule of their own block, whether it stands above or below them. Activity calls are given as the source filed them.
Key:
Mus musculus [1] = test: Antiinflammatory activity against BALB/c mouse assessed as inhibition of carrageenan-induced paw edema at 50 mg/kg, po after 4 hrs; type: functional
Summary of the method: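 Mice were fasted on the last day (water only) and dosed by gavage at 50 mg/kg, suspended in 0.5% methyl cellulose; controls got vehicle, six mice per group. After 60 min, 0.5 mg/mL carrageenan in saline was injected subplantar into the right hind paw, with saline in the left. The right–left thickness difference was read by microcaliper at 4 h. % inhibition = (n−n0)/n×100 versus control.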

Mus musculus [2] = test: Antinociceptive activity against mouse assessed as paw withdrawal latency at 50 mg/kg, po after 60 mins by hot plate test; type: functional
Summary of the method: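 Hot plate was set at 55 °C. Latency to jumping or hind-paw licking was recorded before and 60 min after oral dosing at 50 mg/kg, or vehicle, with a 30 s cutoff. Groups had at least eight mice each. Testing was done between 2:00 and 4:00 pm.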

Human alphaherpesvirus 1 [3] = test: Antiviral activity against TK positive HSV1 KOS-induced cytopathogenicity at 16 ug/mL; type: functional, organism-based
Streptococcus pyogenes = test: Antimicrobial activity against Streptococcus pyogenes KUKEM676 by disk diffusion method at 300 ug/disc; type: functional
Summary of the method: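 Mueller-Hinton agar was spread with 10^8 CFU/mL bacteria. 6 mm discs held 300 per disc of test agent, with DMSO discs as negative controls. Plates were incubated 24 h, at 37 °C for clinical strains or 27 °C for plant-associated strains. Zone of inhibition diameter in mm was measured. Each assay was repeated twice.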

Human alphaherpesvirus 2 = test: Antiviral activity against HSV2-induced cytopathogenicity at 16 ug/mL; type: functional, organism-based
Proteus vulgaris [4] = test: Antimicrobial activity against Proteus vulgaris A161 […]; type: functional
Summary of the method: (§1)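 For broth microdilution, inocula came from 12 h broth cultures adjusted to 0.5 McFarland. Test agents in 10% DMSO were serially diluted twofold (7.8–500) in nutrient broth. Wells were shaken 20 s at 300 rpm and incubated 24 h. Clear wells were plated on nutrient agar to check growth. MIC was the lowest concentration inhibiting growth. Each compound was screened twice per organism.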

Proteus vulgaris [5] = test: Antimicrobial activity against Proteus vulgaris KUKEM1329 by disk diffusion method at 300 ug/disc; type: functional; summary of the method: as §1
Aspergillus flavus [6] = test: Antifungal activity against Aspergillus flavus after 72 hrs by agar dilution method; type: functional
Summary of the method: (§2)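 Fungal isolates were screened on agar dilution plates. Test agents in 10% DMSO were mixed into potato dextrose agar containing 0.5% v/v Tween 20, over a range of 7.8–500. Plates were spot-inoculated with 10^4 spore/mL and held 72 h, at 27 °C for plant isolates or 37 °C for clinical isolates. MIC was the lowest concentration with no growth. Each test was repeated at least twice.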

Aspergillus flavus [7] = test: Antifungal activity against Aspergillus flavus at 300 ug/disc after 72 hrs by disk diffusion method; type: functional
Summary of the method: (§3)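 Disc diffusion was run on potato dextrose agar seeded with 10^4 spore/mL. 6 mm discs each carried 300 per disc of test agent. DMSO-impregnated discs served as negative controls. Plates were incubated 72 h, at 27 °C for plant-associated isolates or 37 °C for clinical isolates. The read-out was inhibition zone diameter in mm. Each assay was repeated twice.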

Aspergillus versicolor [8] = test: Antifungal activity against Aspergillus variecolor after 72 hrs by agar dilution method; type: functional; summary of the method: as §2
Aspergillus versicolor [9] = test: Antifungal activity against Aspergillus variecolor at 300 ug/disc after 72 hrs by disk diffusion method; type: functional; summary of the method: as §3
Trichophyton rubrum [10] = test: Antifungal activity against Trichophyton rubrum after 72 hrs by agar dilution method; type: functional; summary of the method: as §2
Trichophyton rubrum [11] = test: Antifungal activity against Trichophyton rubrum at 300 ug/disc after 72 hrs by disk diffusion method; type: functional; summary of the method: as §3
Coxsackievirus B4 = test: Antiviral activity against Coxsackie virus B4-induced cytopathogenicity at 16 ug/mL; type: functional, organism-based
Sindbis virus [12] = test: Antiviral activity against Sindbis virus-induced cytopathogenicity at 9.6 ug/mL; type: functional, organism-based
Sindbis virus [13] = test: Antiviral activity against Sindbis virus-induced cytopathogenicity at 16 ug/mL; type: functional, organism-based
Punta Toro virus = test: Antiviral activity against Punta Toro virus-induced cytopathogenicity at 16 ug/mL; type: functional, organism-based
Human alphaherpesvirus 1 [14] = test: Antiviral activity against acyclovir resistant TK positive HSV1 KOS-induced cytopathogenicity at 16 ug/mL; type: functional, organism-based

SMILES: Oc1ccc(-c2ccc(F)cc2F)cc1-c1nnc(Nc2ccccc2)o1
- inhibition in vivo at 50 mg/kg (Mus musculus [1]): 39.5%
- Paw withdrawal latency (Mus musculus [2]): 12 s

SMILES: Oc1ccc(-c2ccc(F)cc2F)cc1-c1n[nH]c(=S)n1-c1ccccc1
- inhibition in vivo at 50 mg/kg (Mus musculus [1]): 36.3%
- Paw withdrawal latency (Mus musculus [2]): 16 s
- Activity (Human alphaherpesvirus 1 [3]): Active

- MIC (Streptococcus pyogenes): 31.2 µg/mL (≈ 65 µM)
SMILES: CO/N=C(\C(=O)N[C@@H]1C(=O)N2C(C(=O)[O-])=C(C[N+]3(C)CCCC3)CS[C@H]12)c1csc(N)n1 [CEFEPIME]

SMILES: Cc1ccc(Nc2nnc(-c3cc(-c4ccc(F)cc4F)ccc3O)o2)cc1
- inhibition in vivo at 50 mg/kg (Mus musculus [1]): 33.8%
- Paw withdrawal latency (Mus musculus [2]): 11.1 s

SMILES: C=CCNc1nnc(-c2cc(-c3ccc(F)cc3F)ccc2O)o1
- inhibition in vivo at 50 mg/kg (Mus musculus [1]): 36.6%
- Paw withdrawal latency (Mus musculus [2]): 9.8 s
- Activity (Human alphaherpesvirus 2): Active

- MIC (Aspergillus flavus [7]): 31.2 µg/mL (≈ 93.7 µM)
- MIC (Aspergillus versicolor [9]): 31.2 µg/mL (≈ 93.7 µM)
- MIC (Trichophyton rubrum [11]): 15.2 µg/mL (≈ 45.7 µM)
SMILES: CCn1c(-c2cc(-c3ccc(F)cc3F)ccc2O)n[nH]c1=S
- inhibition in vivo at 50 mg/kg (Mus musculus [1]): 46.2%
- Paw withdrawal latency (Mus musculus [2]): 17.1 s
- inhibition zone (IZ) (Proteus vulgaris [4]): 9 mm
- inhibition zone (IZ) (Proteus vulgaris [5]): 9 mm
- inhibition zone (IZ) (Aspergillus flavus [6]): 16 mm
- inhibition zone (IZ) (Aspergillus versicolor [8]): 14 mm
- inhibition zone (IZ) (Trichophyton rubrum [10]): 16 mm
- Activity (Coxsackievirus B4): Active

SMILES: CNc1nnc(-c2cc(-c3ccc(F)cc3F)ccc2O)o1
- inhibition in vivo at 50 mg/kg (Mus musculus [1]): 41.4%
- Paw withdrawal latency (Mus musculus [2]): 10.9 s

SMILES: Cc1ccc(Nc2nnc(-c3cc(-c4ccc(F)cc4F)ccc3O)s2)cc1
- inhibition in vivo at 50 mg/kg (Mus musculus [1]): 43.5%
- Paw withdrawal latency (Mus musculus [2]): 14.5 s

SMILES: CNc1nnc(-c2cc(-c3ccc(F)cc3F)ccc2O)s1
- inhibition in vivo at 50 mg/kg (Mus musculus [1]): 45.4%
- Paw withdrawal latency (Mus musculus [2]): 13.5 s
- Activity (Coxsackievirus B4): Active
- Activity (Sindbis virus [12]): Active
- Activity (Human alphaherpesvirus 1 [3]): Active
- Activity (Sindbis virus [13]): Active
- Activity (Punta Toro virus): Active
- Activity (Human alphaherpesvirus 1 [14]): Active

SMILES: Cc1ccc(-n2c(-c3cc(-c4ccc(F)cc4F)ccc3O)n[nH]c2=S)cc1
- inhibition in vivo at 50 mg/kg (Mus musculus [1]): 51.6%
- Paw withdrawal latency (Mus musculus [2]): 14.2 s

SMILES: O=C(O)c1cc(-c2ccc(F)cc2F)ccc1O [DIFLUNISAL]
- inhibition in vivo at 50 mg/kg (Mus musculus [1]): 24.2%
- Paw withdrawal latency (Mus musculus [2]): 19.1 s

SMILES: Oc1ccc(-c2ccc(F)cc2F)cc1-c1nnc(NC2CCCCC2)s1
- inhibition in vivo at 50 mg/kg (Mus musculus [1]): 41.4%
- Paw withdrawal latency (Mus musculus [2]): 12.5 s

SMILES: COc1ccc(Nc2nnc(-c3cc(-c4ccc(F)cc4F)ccc3O)s2)cc1
- inhibition in vivo at 50 mg/kg (Mus musculus [1]): 55.3%
- Paw withdrawal latency (Mus musculus [2]): 19.2 s
